Assay results published in publication PMC7524064 (ESC Heart Failure, 2020).

Tests used:
[1] = tested on: human atrial trabeculae; assay: Contractility of human atrial trabeculae
In short: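 Right atrial appendage trabeculae came from patients undergoing aorto-coronary bypass and were held isometric. After about 30 min equilibration they were stretched to maximal steady-state twitch force and paced at 1 Hz. Test compound (1, 3, 10 μM) or KN93 (5 μM) was washed in for 20 min. Post-rest pauses were 10, 30 and 120 s. Developed and diastolic tension were normalized to each patient's vehicle control.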

[2] = tested on: human atrial cardiomyocytes; assay: Action potentials in human atrial cardiomyocytes; assay type: cell-based; conditions: RA608 1, 3, 10 μM; AIP
In short: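 Ruptured-patch whole-cell current clamp at room temperature on isolated human atrial cardiomyocytes from seven patients. Action potentials were recorded with vehicle, test compound at 1, 3 or 10 μM, or myristoylated AIP.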

[3] = tested on: human atrial cardiomyocytes; assay: Ca sparks and SR Ca leak, confocal line scans; assay type: cell-based; conditions: AIP (2 μM)
In short: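 Myocytes on laminin-coated chambers were loaded 15 min with 10 μmol/L Fluo-4 AM plus 0.02% (w/v) pluronic acid. They were superfused with normal Tyrode solution and imaged by laser-scanning confocal line scans at room temperature. Treatments were test compound at 1, 3 or 10 μM, or myristoylated AIP at 2 μM.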

[4] = tested on: murine ventricular cardiomyocytes; assay: Action potentials in murine ventricular cardiomyocytes; assay type: cell-based, mouse; conditions: RA608 1, 3, 10 μM; myristoylated AIP 2 μmol/L

Compound | contraction amplitude after pause ([1]; KN93 5 μmol/L, compared with RA608) | diastolic tension normalized to vehicle ([1]; KN93 (5 μM)) | relaxation time (time to 80% of relaxation) ([1]; RA608 1, 3, 10 μM, KN93 5 μM) | AP duration (APD50, APD80) vs vehicle [2] | SR Ca leak vs vehicle [3] | AP duration (APD50) [4]
COc1ccc(S(=O)(=O)N(CCO)c2ccccc2CN(C)C/C=C/c2ccc(Cl)cc2)cc1 [KN93] | comparable increase | only a trend to decrease | neither RA608 nor KN93 resulted in significant alterations |  |  | 
autocamtide‐2‐related autoinhibitory peptide [AIP] |  |  |  | no significant effect | significantly reduced | no significant effect
